The source of these data is ChEMBL document CHEMBL1629668, “Activity of anidulafungin in a murine model of Candida krusei infection: evaluation of mortality and disease burden by quantitative tissue cultures and measurement of serum (1,3)-beta-D-glucan levels” (2009).

SMILES strings stand for the structures. ≈ marks a conversion by molar mass, not a printed value. Calls of active or inactive are those of the source. Numbered stars: 1 amine (or outer) side, 2 acyl side, 3 side chain; on linkers, the order of the positions; unused ones are H or OH. Bridge positions count the residues as written; N and C are the ends. Square brackets hold non-standard residues; d marks the D form. Peptide text beside a SMILES is read from it. * marks the point of attachment. pTerphenylCO(4''-OnC5H11) = CCCCCOc1ccc(-c2ccc(-c3ccc(C(=O)*)cc3)cc2)cc1; Orn(4R-OH,5R-OH) = O=C([C@H](C[C@@H](O)[C@@H](O)N[*:3])N[*:1])[*:2]; hTyr(3S-OH,4S-OH) = N[C@H](C(=O)O)[C@H](O)[C@@H](O)c1ccc(O)cc1; Pro(3S-OH,4S-Me) = C[C@H]1CN[C@H](C(=O)O)[C@H]1O; Hyp = O=C(O)[C@@H]1C[C@@H](O)CN1

Assay [1] has as its system Pichia kudriavzevii. Kind of assay: Antimicrobial activity against Candida krusei LMR 39-14 infected in immunosuppressed CF-1 mouse assessed as decrease in kidney bacterial burden at 1 mg/kg, ip administered once daily for 5 days measured after 10 days (Rvb= 5.22). It is filed as functional. The conditions noted are these: route intraperitoneal. In outline: (§1)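 C. krusei clinical bloodstream isolate given IV by tail vein at 1.3×10^7 to 1.5×10^7 CFU/mouse, with inoculum confirmed by plating. Mice immunosuppressed with 5-FU 200 mg/kg i.p. 3 days before and dexamethasone 4 mg/kg s.c. on the day of infection. Treatment i.p. q24h for 5 days. Five mice/group killed day 5 or day 10. Both kidneys homogenized and plated on Sabouraud agar for 48 h; log10 CFU/g; detection limit 40 CFU/g; ANOVA; duplicate runs pooled.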

The subject of assay [2] is Pichia kudriavzevii. Kind of assay: Antimicrobial activity against Candida krusei LMR 39-14 infected in immunosuppressed CF-1 mouse assessed as increased survival of mouse at 1 mg/kg, ip administered once daily for 5 days relative to control. The class given is functional, organism-based. The arrangement: dose 1 mg/kg. In outline:
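Immunosuppression used 5-FU 200 mg/kg i.p. on day −3 and dexamethasone 4 mg/kg s.c. on day 0. C. krusei bloodstream isolate was given IV via tail vein at 1.3×10^7 to 1.5×10^7 CFU. Drug i.p. q24h for 5 days, saline placebo. Fifteen mice/group per run followed for survival; experiment in duplicate, pooled. Kaplan-Meier estimates compared by log-rank test.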

The test system of assay [3] is Pichia kudriavzevii. Put plainly: Antimicrobial activity against Candida krusei LMR 39-14 infected in immunosuppressed CF-1 mouse assessed as serum 1,3-beta-D-glucan level at 1 mg/kg, ip administered once daily for 5 days measured after 5 days (Rvb= 6.66). The class given is functional. To be noted: route intraperitoneal.
Assay [4] relates to Pichia kudriavzevii. Put plainly: Antimicrobial activity against Candida krusei LMR 39-14 infected in immunosuppressed CF-1 mouse assessed as decrease in kidney bacterial burden at 1 mg/kg, ip administered once daily for 5 days measured after 5 days (Rvb= 6.66). It is filed as functional. To be noted: route intraperitoneal. In outline:
as §1

Assay [5] relates to Pichia kudriavzevii. Put plainly: Antimicrobial activity against Candida krusei LMR 39-14 infected in immunosuppressed CF-1 mouse assessed as serum 1,3-beta-D-glucan level at 1 mg/kg, ip administered once daily for 5 days measured after 10 days (Rvb= 5.22). The class given is functional. To be noted: route intraperitoneal.
Assay [6] relates to Pichia kudriavzevii. Kind of assay: Antimicrobial activity against Candida krusei LMR 39-14 infected in immunosuppressed CF-1 mouse assessed as serum 1,3-beta-D-glucan level at 40 mg/kg, ip administered once daily for 5 days measured after 10 days (Rvb= 5.22). It is filed as functional. To be noted: route intraperitoneal. The gist of the method:
(§2)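 Serum (1,3)-β-D-glucan in immunosuppressed CF-1 mice (5-FU 200 mg/kg i.p. day −3, dexamethasone 4 mg/kg s.c. day 0) infected i.v. with 1.3×10^7 to 1.5×10^7 CFU. Mice dosed i.p. q24h for 5 days with saline placebo. Blood taken from five mice per group on day 5 or 10 post-inoculation and assayed with the Fungitell kit (threshold 31 pg/ml). Groups compared by Kruskal-Wallis; duplicate runs pooled.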

The subject of assay [7] is Pichia kudriavzevii. Kind of assay: Antimicrobial activity against Candida krusei LMR 39-14 infected in immunosuppressed CF-1 mouse assessed as increased survival of mouse at 40 mg/kg, ip administered once daily for 5 days relative to control. It is filed as functional, organism-based. The arrangement: dose 40 mg/kg. The gist of the method:
(§3)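 Same immunosuppressed CF-1 model: 5-FU 200 mg/kg i.p. on day −3, dexamethasone 4 mg/kg s.c. on day 0, i.v. tail inoculation of 1.3×10^7 to 1.5×10^7 CFU. Treatment i.p. q24h for 5 days with saline placebo. Fifteen mice per group observed for survival; run in duplicate with data pooled; Kaplan-Meier estimates compared by log-rank test.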

Assay [8] has as its system Pichia kudriavzevii. Put plainly: Antimicrobial activity against Candida krusei LMR 39-14 by M27-A3 microdilution method. The class given is functional. Background: In broth dilution the organism is exposed to a series of concentrations in liquid medium.
In assay [9] the test system is Pichia kudriavzevii. Kind of assay: Antimicrobial activity against Candida krusei LMR 39-14 infected in immunosuppressed CF-1 mouse assessed as decrease in kidney bacterial burden at 40 mg/kg, ip administered once daily for 5 days measured after 5 days (Rvb= 6.66). It is filed as functional. To be noted: route intraperitoneal.
In assay [10] the test system is Pichia kudriavzevii. Put plainly: Antimicrobial activity against Candida krusei LMR 39-14 infected in immunosuppressed CF-1 mouse assessed as decrease in kidney […] burden at 40 mg/kg, ip administered once daily for 5 days measured after 10 days (Rvb= 5.22). It is filed as functional. The conditions noted are these: route intraperitoneal.
In assay [11] the test system is Pichia kudriavzevii. Kind of assay: Antimicrobial activity against Candida krusei LMR 39-14 infected in immunosuppressed CF-1 mouse assessed as serum 1,3-beta-D-glucan level at 40 mg/kg, ip administered once daily for 5 days measured after 5 days (Rvb= 6.66). It is filed as functional. The conditions noted are these: route intraperitoneal. The gist of the method:
as §2

Assay [12] concerns Pichia kudriavzevii. Kind of assay: Antimicrobial activity against Candida krusei LMR 39-14 infected in immunosuppressed CF-1 mouse assessed as serum 1,3-beta-D-glucan level at 10 mg/kg, ip administered once daily for 5 days measured after 5 days (Rvb= 6.66). The conditions noted are these: route intraperitoneal. The class given is functional. The gist of the method:
as §2

Assay [13] has as its system Pichia kudriavzevii. Kind of assay: Antimicrobial activity against Candida krusei LMR 39-14 infected in immunosuppressed CF-1 mouse assessed as decrease in kidney bacterial burden at 10 mg/kg, ip administered once daily for 5 days measured after 5 days (Rvb= 6.66). The class given is functional. To be noted: route intraperitoneal.
Assay [14] deals with Pichia kudriavzevii. Put plainly: Antimicrobial activity against Candida krusei LMR 39-14 infected in immunosuppressed CF-1 mouse assessed as increased survival of mouse at 10 mg/kg, ip administered once daily for 5 days relative to control. It is filed as functional, organism-based. The arrangement: dose 10 mg/kg. In outline:
as §3

The subject of assay [15] is Pichia kudriavzevii. Kind of assay: Antimicrobial activity against Candida krusei LMR 39-14 infected in immunosuppressed CF-1 mouse assessed as serum 1,3-beta-D-glucan level at 20 mg/kg, ip administered once daily for 5 days measured after 5 days (Rvb= 5.22). It is filed as functional. The conditions noted are these: route intraperitoneal. In outline: as §2
In assay [16] the test system is Pichia kudriavzevii. Put plainly: Antimicrobial activity against Candida krusei LMR 39-14 infected in immunosuppressed CF-1 mouse assessed as decrease in kidney bacterial burden at 10 mg/kg, ip administered once daily for 5 days measured after 10 days (Rvb= 5.22). It is filed as functional. To be noted: route intraperitoneal.
Assay [17] deals with Pichia kudriavzevii. Kind of assay: Antimicrobial activity against Candida krusei LMR 39-14 infected in immunosuppressed CF-1 mouse assessed as decrease in kidney bacterial burden at 20 mg/kg, ip administered once daily for 5 days measured after 5 days (Rvb= 5.22). It is filed as functional. The conditions noted are these: route intraperitoneal.
The test system of assay [18] is Pichia kudriavzevii. Kind of assay: Antimicrobial activity against Candida krusei LMR 39-14 infected in immunosuppressed CF-1 mouse assessed as serum 1,3-beta-D-glucan level at 20 mg/kg, ip administered once daily for 5 days measured after 10 days (Rvb= 5.22). It is filed as functional. To be noted: route intraperitoneal. In outline: as §2
For assay [19], the system named is Pichia kudriavzevii. Put plainly: Antimicrobial activity against Candida krusei LMR 39-14 infected in immunosuppressed CF-1 mouse assessed as increased survival of mouse at 20 mg/kg, ip administered once daily for 5 days relative to control. The arrangement: dose 20 mg/kg. The class given is functional, organism-based. The gist of the method:
as §3

Assay [20] concerns Pichia kudriavzevii. Put plainly: Antimicrobial activity against Candida krusei by […]. The class given is functional. Background: A growth-free zone around the sample is the usual read-out of agar diffusion tests.
Assay [21] concerns Pichia kudriavzevii. Put plainly: Antimicrobial activity against Candida krusei LMR 39-14 infected in immunosuppressed CF-1 mouse assessed as serum 1,3-beta-D-glucan level at 10 mg/kg, ip administered once daily for 5 days measured after 10 days (Rvb= 5.22). The class given is functional. To be noted: route intraperitoneal. In outline: as §2
Assay [22] deals with Pichia kudriavzevii. Kind of assay: Antimicrobial activity against Candida krusei LMR 39-14 infected in immunosuppressed CF-1 mouse assessed as decrease in kidney bacterial burden at 20 mg/kg, ip administered once daily for 5 days measured after 10 days (Rvb= 5.22). It is filed as functional. To be noted: route intraperitoneal.

For `C[C@@H]1[C@H](O)[C@@H](C)/C=C/C=C/C=C/C=C/C=C/C=C/C=C/[C@H](O[C@@H]2O[C@H](C)[C@@H](O)[C@H](N)[C@@H]2O)C[C@@H]2O[C@](O)(C[C@@H](O)C[C@@H](O)[C@H](O)CC[C@@H](O)C[C@@H](O)CC(=O)O[C@H]1C)C[C@H](O)[C@H]2C(=O)O` [AMPHOTERICIN B], the log10CFU/g with Pichia kudriavzevii [1] is 4.96; in the assay with Pichia kudriavzevii [4] it was 5.95. Further, the result in the assay on Pichia kudriavzevii [2] was Active. Moreover, the results for the Activity with Pichia kudriavzevii [3] and in the assay on Pichia kudriavzevii [5] were 2559 pg/mL and 1742 pg/mL, respectively.

By MIC is commonly meant the least concentration at which growth counts as inhibited. Read a high MIC as a need for much substance. As to `OC(Cn1cncn1)(Cn1cncn1)c1ccc(F)cc1F` [FLUCONAZOLE], the Activity turned out to be 1292 pg/mL with Pichia kudriavzevii [6] and 2714 pg/mL in the assay on Pichia kudriavzevii [11]. The outcome in the assay on Pichia kudriavzevii [7] was Active. Further, the MIC with Pichia kudriavzevii [8] is more than 64 µg/mL. Also, the figures for the log10CFU/g in the assay with Pichia kudriavzevii [9] and in the assay with Pichia kudriavzevii [10] were 7.01 and 4.77, respectively.

By MIC90 is commonly meant the lowest concentration that inhibits either 90% of growth or 90% of the strains tested, depending on the study. With `CCCCCOc1ccc(-c2ccc(-c3ccc(C(=O)N[C@H]4C[C@@H](O)[C@@H](O)NC(=O)[C@@H]5[C@@H](O)[C@@H](C)CN5C(=O)[C@H]([C@@H](C)O)NC(=O)[C@H]([C@H](O)[C@@H](O)c5ccc(O)cc5)NC(=O)[C@@H]5C[C@@H](O)CN5C(=O)[C@H]([C@@H](C)O)NC4=O)cc3)cc2)cc1` [ANIDULAFUNGIN] ({pTerphenylCO(4''-OnC5H11)}-[Orn(4R-OH,5R-OH)]T[Hyp][hTyr(3S-OH,4S-OH)]T[Pro(3S-OH,4S-Me)]; lactam 1-C), the Activity is 256 pg/mL in the assay on Pichia kudriavzevii [12], 351 pg/mL in the assay on Pichia kudriavzevii [15], 693 pg/mL with Pichia kudriavzevii [18] and 624 pg/mL in the assay with Pichia kudriavzevii [21]. The log10CFU/g with Pichia kudriavzevii [13] came to 4.06; in the assay with Pichia kudriavzevii [16], 0.96; in the assay on Pichia kudriavzevii [17], 3.97; in the assay on Pichia kudriavzevii [22], 1.59. Moreover, the result in the assay with Pichia kudriavzevii [14] and in the assay on Pichia kudriavzevii [19] was Active. Further, the MIC against Pichia kudriavzevii [8] is 0.06 µg/mL (≈ 0.0526 µM). Besides, the MIC90 in the assay with Pichia kudriavzevii [20] came to 0.06 µg/mL (≈ 0.0526 µM).
